JNK3 inh: JNK3 (human) kinase inhibition; inhibition, % at 8 µM; purified JNK3 kinase activity, HTS; actives 0.61% (n = 60,000); AID 746; P53779; in the data active = inhibition above about 17%;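 note: 0% = DMSO and 100% = reference inhibitor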
SF1 activator: activates the human nuclear receptor SF-1; CHO-K1 Gal4-SF-1 LBD luciferase reporter; % increase over DMSO SF-1-specific signal; activation, % at 10 µM; actives 1.9% (n = 65,000);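 active = activation above the mean activation of all tested compounds plus 3 SD, cut at about 50% in these data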
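Material: Transient Gal4-SF-1 LBD reporter, CHO-K1 | Input: 4,000 cells/well | Dosing: One dose, 10 µM compound, 1% DMSO | Incubation: 20 h compound treatment, 37 °C | Detection: SteadyLite luciferase luminescence | Evaluation: Percent activation relative to DMSO median and mock-transfected background | Benchmarks: DMSO-treated SF-1-transfected cells as negative, DMSO-treated mock-transfected cells lacking SF-1 as background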
RORA act: RORA (human) activation; P35398; CHO-K1 Gal4-RORA LBD luciferase reporter, luminescence; percent increase over mock-subtracted basal signal; activation, % at 10 µM; actives 1.5% (n = 65,000); AID 560;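 active = activation above the mean of all tested compounds plus 3 SD, cut at about 49% in these data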;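 note: 0% = DMSO-treated RORA cells and 100% = added signal equal to DMSO minus mock-transfected cells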
Target sequence (P35398 whole entry, looked up, the tested form may be a part): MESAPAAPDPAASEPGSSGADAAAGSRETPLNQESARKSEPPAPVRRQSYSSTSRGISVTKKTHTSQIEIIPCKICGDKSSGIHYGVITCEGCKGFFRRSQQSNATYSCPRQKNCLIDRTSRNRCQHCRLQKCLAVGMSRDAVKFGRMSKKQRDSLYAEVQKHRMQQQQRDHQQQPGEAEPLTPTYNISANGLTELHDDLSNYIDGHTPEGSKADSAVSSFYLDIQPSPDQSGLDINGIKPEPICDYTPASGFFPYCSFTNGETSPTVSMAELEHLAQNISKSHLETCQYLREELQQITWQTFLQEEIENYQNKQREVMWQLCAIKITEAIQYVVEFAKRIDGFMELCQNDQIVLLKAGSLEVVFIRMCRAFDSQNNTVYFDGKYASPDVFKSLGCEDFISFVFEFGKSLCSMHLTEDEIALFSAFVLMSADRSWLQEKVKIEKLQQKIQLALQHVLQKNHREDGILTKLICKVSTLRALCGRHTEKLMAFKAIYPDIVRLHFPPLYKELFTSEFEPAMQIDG
HEK293 NFkB inh: lowers PMA/ionomycin-induced NF-kB signal in HEK293 cells; HEK-293 NF-kB luciferase reporter, luminescence; inhibition, % at 3 µM; actives 0.21% (n = 62,000);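 active = inhibition above the mean of all tested compounds plus 3 SD, cut at about 40% in these data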;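 note: 0% = stimulated DMSO wells and 100% = 10 µM reference inhibitor 5653914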
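Reagent: PMA plus ionomycin mix as NF-kB-activating stimulus. Assay system: NF-kB luciferase reporter HEK-293 cells. Technique: luminescence from luciferase substrate reagent. Incubation: 1 h compound pre-incubation, 16 h PMA/ionomycin at 37 °C. Benchmarks: DMSO only as uninhibited control, 10 µM reference inhibitor as full inhibition. Repeats: tested once.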
D1 allo mod: D1 dopamine receptor (human) allosteric modulation; P21728; HEK293 D1, CRE-luciferase, dopamine EC30 potentiation; actives deviate in either direction; B-score at 10 µM; actives 5.9% (n = 58,000);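 active = luminescence count or its row- and column-corrected plate score outside the 99.7% band of the plate's sample wells, on either side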
D1 mod confirm: D1 receptor (human) allosteric modulation, confirmed. luminescence at 10 µM. actives 88% (n = 2,200). shares compounds with D1 allo mod. HEK293 D1 CRE-luciferase, dopamine EC30 potentiation; hits give high values;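 active = luminescence in either of two replicates above the same-plate mean plus 3 SD of the low-dose dopamine control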
D1 no dopamine: D1 (human) signaling in absence of dopamine; luminescence at 10 µM; actives 0.8% (n = 1,900); HEK293 D1 CRE-luciferase, luminescence, no dopamine; hits give high values; shares compounds with D1 allo mod; in the data active = luminescence above about 3900
Isoprot counter: isoproterenol response counter-screen activity for D1 modulators. shares compounds with D1 allo mod. HEK293 D1 CRE-luciferase, isoproterenol EC30 counter-screen. calls only at 10 µM. actives 63% (n = 2,200). AID 647;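 active = luminescence in either replicate above plate mean of wells with a partly effective reference agonist dose plus 3 SD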;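 note: isoproterenol raises cAMP through native beta-adrenoceptor Gs so signal bypasses D1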
* marks the source's active call; other numbers are inactive results; i = inactive; / = no result given; + = active, no number. Only some compounds are listed: those with a hit (about 7.9% of all), similar ones and a draw of the others.

SMILES	JNK3 inh	SF1 activator	RORA act	HEK293 NFkB inh	D1 allo mod	D1 mod confirm	D1 no dopamine	Isoprot counter
Cn1cc(C(=O)NCCN2CCN(c3cccc(Cl)c3)CC2)c2c3ccccc3n(C)c2c1=O	-5	-7	11	11	-1.6	/	/	/
Cc1ccc2c(c1)N(CCC(=O)NCCCOC(C)C)C(=O)C(C)O2 (stereo not given)	-7	1	-10	4	0.66	/	/	/
CCOc1ccc(-c2nnn(CC(=O)Nc3ccccc3OC)n2)cc1OCC	3	-10	-16	15	9.4*	19984*	1640	+
COc1ccc(S(=O)(=O)N(C)c2ccc(C(=O)N3CCOCC3)cc2)cc1OC	7	3	-8	4	15*	16652*	1416	i
CC(C)(C)Nc1nc(SCc2ccccc2)nc(N2CCOCC2)n1	2	-18	5	14	0.0031	/	/	/
CCOC(=O)c1cc(-c2ccc(N)cc2)sc1N	-17	-1	10	-32	10*	21552*	1580	+
CCOC(=O)N1CCN(Cc2nc3c(c(=O)[nH]c(=O)n3C)n2Cc2cc(C)ccc2C)CC1	0	17	-7	15	0.12	/	/	/
CC(C)Cc1cc(-c2ccco2)c(C#N)c(N)n1	8	0	-5	18	28*	29116*	1732	+
CCOC(=O)Cn1c2ccccc2c2nc3ccccc3nc21	4	1	8	2	4.8*	14192*	1640	i
CC(=O)NC1(c2ccccc2)CCN(c2nc(C)cc(C)n2)CC1	5	5	-25	9	3.5*	7128	1700	i
CCCCCOC(=O)CSc1nc2c(c(=O)[nH]c(=O)n2C)n1CCc1ccccc1	-5	-2	-6	3	-0.091	/	/	/
CCOC(=O)C1=C(N)n2c(s/c(=C\c3cccnc3)c2=O)=C(C(=O)OCC)C1c1cccnc1 (stereo not given)	-2	4	11	27	1.1	/	/	/
CCOc1ccc(N(CC(=O)NCC2CCCO2)S(=O)(=O)c2ccc(OC)c(OC)c2)cc1 (stereo not given)	-6	-21	-8	14	0.62	/	/	/
COC(=O)c1cc(NC(=O)CCc2c(C)nc3ncnn3c2C)cc(C(=O)OC)c1	2	-13	3	18	5.2*	5564	/	i
COc1ccc(OC)c(C(c2nnnn2CCC(C)C)N2CCN(C(=O)c3ccco3)CC2)c1 (stereo not given)	5	3	-10	11	-0.24	/	/	/
CCOC(=O)c1ccccc1NC(=O)c1cccs1	11	-13	-15	10	7.2*	8864*	1480	+
CC1(C(=O)O)CCC(C(=O)Nc2ccc(S(N)(=O)=O)cc2)C1(C)C (stereo not given)	-13	-13	10	14	0.3	/	/	/
CCn1ncc2c1C(=O)NC1c3ccccc3C(=O)N21 (stereo not given)	11	19	6	5	17*	21460*	/	+
CCCOc1cccc(C2C(C(=O)c3ccc(C)o3)=C(O)C(=O)N2CCCN(C)C)c1 (stereo not given)	-2	-4	-16	/	-0.28	/	/	/
COC(=O)Nc1ccc(S(=O)(=O)N2CCN(C)CC2)cc1	-1	7	1	13	-0.37	/	/	/
O=C(c1cccnc1)N(Cc1ccccc1)c1ccccc1	-2	3	-11	7	6.8*	15108*	1816	+
Cn1c(=O)c2c(nc(SCCCC#N)n2Cc2ccccc2F)n(C)c1=O	0	8	-7	12	5.2*	15976*	1696	i
CCOc1ccc(N(CC(=O)OC)S(=O)(=O)c2ccc(OC)c(OC)c2)cc1	1	1	-2	16	3.6*	12916*	1768	+
C=CCn1c(SCC(N)=O)nnc1-c1cc(Br)ccc1O	3	-5	-2	14	-0.66	/	/	/
CCOc1cc(S(=O)(=O)N(CC)CC)ccc1Br	3	-14	-14	15	12*	11820*	1708	+
SMILES	JNK3 inh	SF1 activator	RORA act	HEK293 NFkB inh	D1 allo mod	D1 mod confirm	D1 no dopamine	Isoprot counter
CCN(CC)c1ncccc1C(=O)NCc1cccs1	1	15	-9	6	7.6*	13524*	1416	+
FC(F)(F)c1nnc2sc(-c3cccs3)nn12	-7	-20	-13	10	22*	10532*	1524	+
CCn1c(=NC(=O)c2ccc(N3C(=O)CCC3=O)cc2)sc2c(OC)ccc(OC)c21	5	0	10	10	9.9*	22036*	1820	+
CC(Sc1nc(N(C)C)nc(N2CCOCC2)n1)C(=O)Nc1ccccc1 (stereo not given)	-8	-9	-21	5	4.8*	9356*	1600	+
CN(Cc1ccco1)C(=O)C1CCC(=O)N1Cc1ccc(F)cc1 (stereo not given)	-5	12	-2	21	0.37	/	/	/
CCCc1cc(=O)n2[nH]c(NCc3c(F)cccc3Cl)nc2n1	-1	-15	0	-5	-0.085	/	/	/
CCCCn1c(CN2CCN(C(=O)c3ccco3)CC2)nc2c1c(=O)n(C)c(=O)n2C	-12	9	2	-2	0.39	/	/	/
COCCCn1c(C2CCCCC2)nc2oc3cc(OC)ccc3c(=O)c2c1=O	-2	-11	0	2	0.36	/	/	/
c1ccc(-n2ncc3c(NCCCN4CCOCC4)ncnc32)cc1	-1	43	26	-12	-1.3	/	/	/
O=C1NCC(CN(c2ccccc2)c2ccccc2)O1 (stereo not given)	3	-12	-4	19	2.9*	9384*	1528	+
N#Cc1c(N)nc(N2CCCC2)c(C#N)c1-c1ccc(Cl)cc1	1	-6	15	10	-0.76	/	/	/
CC(C)Nc1nc(SCC(=O)Nc2ccccc2)nc(N2CCOCC2)n1	-3	2	-5	17	14*	20560*	1624	+
COc1ccc(C2CC(C(F)(F)F)n3ncc(C(=O)NCc4cccnc4)c3N2)cc1OC (stereo not given)	0	5	-9	14	9.8*	18500*	1632	+
Cc1sc2ncnc(OCC(=O)N3CCN(S(=O)(=O)c4ccccc4)CC3)c2c1C	2	-1	-2	12	2.4	/	/	/
COc1ccc(C(=O)NCc2cn3ccsc3n2)cc1OC	7	-7	-12	3	2.2	/	/	/
Cc1ccc(Nc2nc(N)nc(CSc3nnnn3-c3ccccc3)n2)cc1	-2	0	8	6	7.1*	9096*	/	i
CCCSc1nc2c(cnn2-c2ccc(F)cc2)c(=O)[nH]1	3	-13	9	11	/	/	/	/
Cc1cc2nnc(SCc3ccccc3)n2c(N)n1	8	-7	4	18	0.71	/	/	/
CC1CN(C2CCN(S(=O)(=O)Cc3ccccc3)CC2)CC(C)O1 (stereo not given)	-1	-11	-14	/	0.64	/	/	/
COc1ccccc1Oc1ccc(S(=O)(=O)NCc2ccccn2)cc1	/	-3	-13	9	-1.3	/	/	/

Compound activity from PubChem BioAssay.
